Data published in ChEMBL document CHEMBL1914335, “Identification of a potent and selective σ₁ receptor agonist potentiating NGF-induced neurite outgrowth in PC12 cells” (Bioorg Med Chem, 2011).
pKi: −log10 of the molar value. Active and inactive are the calls of the source. No cut-off for these calls is given here.

Legend:
[1] = target: Kappa-type opioid receptor (Cavia porcellus, UniProt P41144); assay: Displacement of [3H]-U69593 from kappa opioid receptor in guinea pig brain membrane after 150 mins by liquid scintillation counting; type: cell membranes
Outline: (§1)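 Guinea pig brain membranes (about 75 µg protein) incubated with 1 nM [3H]-U69,593 in 50 mM Tris, 8 mM MgCl2, pH 7.4, 150 min at 37 °C. Nonspecific binding with 10 µM unlabeled U69,593. Filtration, then solid scintillator counting in triplicate. Residual binding taken at 1 µM; otherwise IC50 from ≥6 concentrations, Ki by Cheng-Prusoff (Kd 0.69 nM).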

[2] = target: Mu-type opioid receptor (Cavia porcellus) (UniProt P97266); assay: Displacement of [3H]-DAMGO from mu opioid receptor in guinea pig brain membrane assessed as residual binding at 1 uM after 150 mins by liquid scintillation counting; type: cell membranes
Outline: as §1, with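 “[3H]-DAMGO” for “[3H]-U69,593”, “MgCl2, 400 µM PMSF,” for “MgCl2,”, “naloxone.” for “unlabeled U69,593.”, “µM test compound;” for “µM;”, “0.57” for “0.69”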

[3] = Displacement of [3H]-DTG from sigma2 receptor in guinea pig brain membrane after 120 mins by liquid scintillation counting; type: cell membranes, Cavia porcellus
Outline: (§2)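 For σ2, membranes (360 µg protein) incubated at rt for 120 min with 3 nM [3H]DTG plus 0.4 µM (+)-SKF10,047, with nine test concentrations in 50 mM Tris-HCl pH 8.0; nonspecific binding with 5 µM DTG. For σ1, 3 nM [3H]-(+)-pentazocine, 150 min at 37 °C, pH 7.4, haloperidol 10 µM. Both read by filtration and scintillation counting; Ki values derived.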

[4] = species: Sus scrofa; assay: Displacement of [3H]-(+)-MK-801 from NMDA receptor PCP binding site in pig brain cortex assessed as residual binding at 10 uM after 150 mins by scintillation counting
Outline: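 Pig brain cortex membranes (about 100 µg protein) incubated with 2 nM [3H]-(+)-MK-801 in 5 mM Tris-acetate/1 mM EDTA pH 7.5, 150 min at rt. Nonspecific binding with 10 µM (+)-MK-801. Filtration, then solid scintillator counting. Residual binding measured at 10 µM test compound.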

[5] = target: Sigma non-opioid intracellular receptor 1 (Cavia porcellus, UniProt Q60492); assay: Displacement of [3H]-(+)-pentazocine from sigma1 receptor in guinea pig brain membrane after 150 mins by liquid scintillation counting; type: cell membranes
Outline: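 Membranes (500 µg protein) incubated with 3 nM [3H]-(+)-pentazocine and nine test concentrations in 50 mM Tris-HCl pH 7.4, 150 min at 37 °C. Nonspecific binding defined by 10 µM haloperidol. Samples filtered on PEI-presoaked GF/B filters and counted by liquid scintillation; Ki calculated from these curves.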

[6] = species: Cavia porcellus; assay: Selectivity ratio of Ki for sigma2 receptor in guinea pig brain membrane to Ki for sigma1 receptor in guinea pig brain membrane; type: cell membranes; outline: as §2
[7] = target: Kappa-type opioid receptor (Cavia porcellus) (UniProt P41144); assay: Displacement of [3H]-U69593 from kappa opioid receptor in guinea pig brain membrane assessed as residual binding at 1 uM after 150 mins by liquid scintillation counting; type: cell membranes; outline: as §1
[8] = target: Mu-type opioid receptor (Cavia porcellus, UniProt P97266); assay: Displacement of [3H]-DAMGO from mu opioid receptor in guinea pig brain membrane after 150 mins by liquid scintillation counting; type: cell membranes
Outline: as §1, with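 “[3H]-DAMGO” for “[3H]-U69,593”, “MgCl2, 400 µM PMSF,” for “MgCl2,”, “naloxone.” for “unlabeled U69,593.”, “µM test compound;” for “µM;”, “0.57” for “0.69”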

[9] = target: Sigma non-opioid intracellular receptor 1 (Rattus norvegicus) (UniProt Q9R0C9); assay: Agonist activity at sigma1 receptor in rat PC12 cells assessed as cells with increase in NGF-induced neurite outgrowth at 0.05 to 2.5 uM after 5 days by phase contrast microscopy; settings: PC-12
[10] = target: Sigma non-opioid intracellular receptor 1 (Rattus norvegicus) (UniProt Q9R0C9); assay: Agonist activity at sigma1 receptor in rat PC12 cells assessed as cells with increase in NGF-induced neurite outgrowth at 0.05 uM after 5 days by phase contrast microscopy; type: functional, cell-based; settings: PC-12
Outline: (§3)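 PC12 cells grown at 37 °C, 5% CO2 in RPMI with 5% FBS and 10% horse serum. Replated at 0.25 × 10^4 cells/cm2 on poly-D-lysine glass coverslips. After 24 h, switched to 0.5% HS medium with NGF 2.5 ng/mL ± drug, BD-1063 at 5 µM final where used. After 5 days, fixed in 4% PFA. Cells with ≥1 neurite at least one cell-body diameter long were scored blind by two examiners; ≥3 independent experiments.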

[11] = target: Sigma non-opioid intracellular receptor 1 (Rattus norvegicus) (UniProt Q9R0C9); assay: Agonist activity at sigma1 receptor in rat PC12 cells assessed as increase of NGF-induced neurite elongation at 0.25 uM after 5 days by phase contrast microscopy; type: functional, cell-based; settings: PC-12
Outline: (§4)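 Culture conditions match the neurite-outgrowth note: PC12 cells on poly-D-lysine coverslips with NGF 2.5 ng/mL ± drug for 5 days, BD-1063 at 5 µM final where used. Cells were then fixed in 4% PFA and imaged by phase contrast, six fields per coverslip. Neurite length was traced from cell body to tip, measured blind by two examiners; ≥3 independent experiments; mean ± SEM.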

[12] = target: Sigma non-opioid intracellular receptor 1 (Rattus norvegicus) (UniProt Q9R0C9); assay: Agonist activity at sigma1 receptor in rat PC12 cells assessed as increase of NGF-induced neurite length at 2.5 uM after 5 days by phase contrast microscopy; type: functional, cell-based; settings: PC-12; outline: as §4
[13] = target: Sigma non-opioid intracellular receptor 1 (Rattus norvegicus) (UniProt Q9R0C9); assay: Agonist activity at sigma1 receptor in rat PC12 cells assessed as cells with increase in NGF-induced neurite outgrowth at 2.5 uM after 5 days by phase contrast microscopy; type: functional, cell-based; settings: PC-12; outline: as §3
[14] = target: Sigma non-opioid intracellular receptor 1 (Rattus norvegicus) (UniProt Q9R0C9); assay: Agonist activity at sigma1 receptor in rat PC12 cells assessed as cells with increase in NGF-induced neurite outgrowth at 0.25 uM after 5 days by phase contrast microscopy; type: functional, cell-based; settings: PC-12; outline: as §3
[15] = target: Sigma non-opioid intracellular receptor 1 (Rattus norvegicus) (UniProt Q9R0C9); assay: Agonist activity at sigma1 receptor in rat PC12 cells assessed as increase of NGF-induced neurite elongation at 0.05 uM after 5 days by phase contrast microscopy; type: functional, cell-based; settings: PC-12; outline: as §4
[16] = target: Sigma non-opioid intracellular receptor 1 (Rattus norvegicus) (UniProt Q9R0C9); assay: Agonist activity at sigma1 receptor in rat PC12 cells assessed as cells with increase in NGF-induced neurite outgrowth at 0.01 uM after 5 days by phase contrast microscopy; type: functional, cell-based; settings: PC-12; outline: as §3
[17] = test system: HaCaT; assay: Cytotoxicity against human HaCaT cells at 1x10'-8 to 1x10'-5 M after 48 hrs by MTT assay; type: cell-based
Outline: (§5)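 HaCaT cells plated at 5000/well. After 24 h, exposed to 1 × 10^-8 to 1 × 10^-5 for 48 or 72 h at 37 °C, 5% CO2, in medium with 5% FBS or serum-free (N = 6 each). Viability was read as optical density in an MTT-based assay.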

[18] = test system: PC-12; assay: Cytotoxicity against rat PC12 cells; type: cell-based
[19] = test system: HaCaT; assay: Cytotoxicity against human HaCaT cells at 1x10'-8 to 1x10'-5 M after 72 hrs by MTT assay; type: cell-based; outline: as §5
[20] = target: Sigma non-opioid intracellular receptor 1 (Rattus norvegicus) (UniProt Q9R0C9); assay: Agonist activity at sigma1 receptor in rat PC12 cells assessed as decrease in NGF-induced neurite elongation at 0.25 uM after 5 days by phase contrast microscopy in presence of 5 uM sigma1 receptor antagonist BD-1064 relative to compound alone; type: functional, cell-based; design: scale not given: the % may be the effect or the level left; settings: PC-12, in the assay text read “BD-1063” for “BD-1064”; outline: as §4
[21] = target: Sigma non-opioid intracellular receptor 1 (Rattus norvegicus) (UniProt Q9R0C9); assay: Agonist activity at sigma1 receptor in rat PC12 cells assessed as cells with increase in NGF-induced neurite outgrowth at 0.25 uM after 5 days by phase contrast microscopy in presence of 5 uM sigma1 receptor antagonist BD-1063; type: functional, cell-based; settings: PC-12; outline: as §3

Sigma non-opioid intracellular receptor 1 (Rattus norvegicus), sequence (Q9R0C9 whole entry): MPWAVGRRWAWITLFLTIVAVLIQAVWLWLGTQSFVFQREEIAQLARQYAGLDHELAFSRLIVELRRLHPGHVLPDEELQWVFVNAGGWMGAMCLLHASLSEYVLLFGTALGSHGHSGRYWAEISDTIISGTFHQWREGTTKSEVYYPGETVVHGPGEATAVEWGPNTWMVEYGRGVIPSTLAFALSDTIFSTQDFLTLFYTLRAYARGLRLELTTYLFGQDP
Mu-type opioid receptor, sequence (P97266 whole entry): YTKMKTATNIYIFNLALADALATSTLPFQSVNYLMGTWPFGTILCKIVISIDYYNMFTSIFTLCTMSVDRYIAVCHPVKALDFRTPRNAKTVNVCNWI
Mu-type opioid receptor (Cavia porcellus), sequence (P97266 whole entry): as above
Sigma non-opioid intracellular receptor 1, sequence (Q60492 whole entry): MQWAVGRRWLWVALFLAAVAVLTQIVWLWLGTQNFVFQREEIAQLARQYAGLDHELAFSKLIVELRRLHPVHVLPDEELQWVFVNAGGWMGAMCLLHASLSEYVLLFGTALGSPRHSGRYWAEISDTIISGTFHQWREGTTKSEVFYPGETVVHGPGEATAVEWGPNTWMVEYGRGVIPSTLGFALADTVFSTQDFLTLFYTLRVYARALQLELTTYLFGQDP
Kappa-type opioid receptor (Cavia porcellus), sequence (P41144 whole entry): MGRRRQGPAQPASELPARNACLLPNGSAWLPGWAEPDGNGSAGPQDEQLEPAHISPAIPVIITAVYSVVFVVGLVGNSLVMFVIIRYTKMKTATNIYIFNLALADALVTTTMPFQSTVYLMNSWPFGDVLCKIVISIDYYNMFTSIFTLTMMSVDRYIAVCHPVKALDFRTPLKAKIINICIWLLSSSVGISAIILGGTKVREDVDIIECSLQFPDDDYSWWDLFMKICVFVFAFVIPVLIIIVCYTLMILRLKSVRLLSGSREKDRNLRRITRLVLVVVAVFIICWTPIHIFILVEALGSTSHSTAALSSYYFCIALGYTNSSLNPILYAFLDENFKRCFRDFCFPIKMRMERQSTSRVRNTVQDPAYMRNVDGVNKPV
Kappa-type opioid receptor, sequence (P41144 whole entry): as above

Compound | Activity [2] [%] | pKi [3] | Activity [4] [%] | pKi [5] | Ratio Ki [6] | Activity [7] [%] | other results
COc1cccc(/C(C)=C/CN2CCC(Cc3ccccc3)CC2)c1 | 36 | 8.24 | 36 | 8.11 | 0.8 |  | pKi [1]: 6.67
COc1ccc(/C(C)=C/CN(C)Cc2ccccc2)cc1 |  | 6.81 | 27 | 8.28 | 29.5 |  | pKi [1]: 6.71; pKi [8]: 7.04
COc1cccc(/C(C)=C/CN(C)Cc2ccccc2)c1 | 49 | 6.79 | 8 | 8.00 | 16.3 |  | pKi [1]: 6.52
C/C(=C\CN1CCC(Cc2ccccc2)CC1)c1ccc(-c2ccccc2)cc1 | 0 | 7.74 | 17 | 8.15 | 2.6 | 10 | 
C/C(=C\CN1CCCCC1)c1ccc(-c2ccccc2)cc1 | 0 | 6.95 | 32 | 9.07 | 129 | 6 | Activity [9]: inactive; Activity [10]: inactive; Activity [11]: inactive; Activity [12]: inactive; Activity [13]: inactive; Activity [14]: inactive; Activity [15]: inactive
C/C(=C\CN1CCCCC1)c1ccc2ccccc2c1 | 23 | 7.45 | 16 | 9.01 | 36.2 | 44 | 
C/C(=C\CN(C)C)c1ccc(-c2ccccc2)cc1 |  | 6.97 |  |  | 75.7 |  | 
C/C(=C\CN(C)Cc1ccccc1)c1ccc2ccccc2c1 |  | 6.06 |  |  | 111 |  | 
C/C(=C\CN1CCC(Cc2ccccc2)CC1)c1ccccc1 |  | 8.26 | 0 | 8.97 | 5.1 |  | pKi [1]: 6.72; pKi [8]: 6.82
C/C(=C\CN(C)C)c1ccccc1 | 0 | < 6.00 | 0 | < 6.00 |  | 0 | 
C/C(=C\CN(C)C)c1ccc2ccccc2c1 |  | 6.83 |  |  | 7.5 |  | 
COc1cccc(/C(C)=C/CN(C)C)c1 | 17 | < 6.00 | 60 | < 6.00 |  | 5 | 
C/C(=C\CN1CCCCC1)c1ccccc1 | 19 | 6.72 | 0 | 6.34 | 0.4 | 0 | 
O=C(OCCN1CCOCC1)C1(c2ccccc2)CCCCC1 |  |  |  |  |  |  | Activity [12]: inactive; Activity [16]: inactive; Activity [13]: inactive
C/C(=C\CN(C)Cc1ccccc1)c1ccc(-c2ccccc2)cc1 |  | 7.12 |  |  | 12 |  | 
CC(CCN1CCCCC1)c1ccc(-c2ccccc2)cc1.Cl (racemic) | 0 | 6.99 | 25 | 9.15 | 147 | 36 | Activity [17]: Non-toxic; Activity [18]: Non-toxic; Activity [11]: 131 µm; Activity [19]: Non-toxic; Activity [16]: 23.4%; Activity [20]: 31%; Activity [21]: 18.6%
C/C(=C\CN1CCC(Cc2ccccc2)CC1)c1ccc2ccccc2c1 | 38 | 7.80 | 17 | 7.64 | 0.7 | 10 | 
C/C(=C\CN(C)Cc1ccccc1)c1ccccc1 |  | 7.21 | 67 | 7.04 | 0.7 |  | pKi [1]: 6.36; pKi [8]: 6.92

More lines, main results first:

Activity [2] [%] | pKi [3] | Activity [4] [%] | pKi [5] | Ratio Ki [6] | Activity [7] [%] | Compound | other results
36 | 6.83 | 0 | 7.85 | 10.6 | 14 | COc1ccc(/C(C)=C/CN2CCCCC2)cc1 | 
44 | 6.64 | 31 | 8.02 | 23.9 | 15 | C/C(=C\CN1CCOCC1)c1ccc2ccccc2c1 | 
10 | < 6.00 | 0 | 6.09 |  | 20 | COc1ccc(/C(C)=C/CN(C)C)cc1 | 
46 | < 6.00 | 20 | < 6.00 |  | 10 | COc1cccc(/C(C)=C/CN2CCOCC2)c1 | 
 | 8.15 | 0 | 8.38 | 1.7 |  | COc1ccc(/C(C)=C/CN2CCC(Cc3ccccc3)CC2)cc1 | pKi [1]: 6.80; pKi [8]: 6.83
21 | 6.53 | 0 | 7.04 | 3.2 | 22 | COc1cccc(/C(C)=C/CN2CCCCC2)c1 | 
12 | < 6.00 | 19 | < 6.00 |  | 3 | C/C(=C\CN1CCOCC1)c1ccccc1 | 
52 | 6.41 | 69 | 7.94 | 33.3 | 10 | C/C(=C\CN1CCOCC1)c1ccc(-c2ccccc2)cc1 | 
0 | < 6.00 | 10 | < 6.00 |  | 8 | COc1ccc(/C(C)=C/CN2CCOCC2)cc1 | 
